Columns and labels:
[1] = Apparent clearance in human liver microsomes; assay type: ADME, Microsome; conditions: read-out: CLH(app)
[2] = Cmax in rat at 5 mg/kg, po; assay type: ADME, organism-based; parameters: dose 5 mg/kg, route oral; conditions: in vivo
Outline: (§1)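 Rat PK. Oral dose 5 mg/kg given in 0.5% methylcellulose. Cmax and AUC are reported as free drug concentrations. Bioavailability is taken relative to a 1 mg/kg intravenous dose.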

[3] = Metabolic stability in human liver microsomes assessed as compound remaining after 1 hr; assay type: ADME, Microsome; conditions: read-out: Stability
Outline: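 Human liver microsomes incubated with compound for 1 h. Read-out is percent of parent remaining.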

[4] = Half life in rat; assay type: ADME, organism-based; conditions: in vivo; outline: as §1
[5] = Volume of distribution at steady state in rat at 1 mg/kg, iv; assay type: ADME, organism-based; parameters: dose 1 mg/kg, route intravenous; conditions: in vivo, read-out: Vdss
Outline: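 Rat, single intravenous dose of 1 mg/kg. Steady-state volume of distribution comes from the plasma profile.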

[6] = test system: Rattus norvegicus; assay: AUC in rat at 5 mg/kg, po; assay type: ADME, organism-based, Plasma; parameters: dose 5 mg/kg, route oral; conditions: in vivo; outline: as §1
[7] = test system: Rattus norvegicus; assay: Oral bioavailability in rat at 5 mg/kg; assay type: ADME, organism-based; conditions: in vivo; outline: as §1
[8] = Lipophilicity, log D of the compound; assay type: physicochemical; conditions: octanol/water

Row | CLint scaled [1] [mL/min/kg] | Compound | also measured
1 | 9 | CN1CCN(C(=O)C[C@H]2CC[C@H](c3ccc(N4CCOc5ncnc(N)c5C4=O)cc3)CC2)CC1=O | –
2 | 39 | Nc1ncnc2c1C(=O)N(c1ccc([C@H]3CC[C@H](CC(=O)NC4CCCC4)CC3)cc1)CCO2 | –
3 | < 8 | Nc1ncnc2c1C(=O)N(c1ccc([C@H]3CC[C@H](Cc4nnn[nH]4)CC3)cc1)CCO2 | –
4 | < 8 | Nc1ncnc2c1C(=O)N(c1ccc(C3CCN(C(=O)c4cnon4)CC3)cc1)CCO2 | –
5 | < 8 | Cc1nnc(C[C@H]2CC[C@H](c3ccc(N4CCOc5ncnc(N)c5C4=O)cc3)CC2)o1 | –
6 | 82 | Cc1noc(CC[C@H]2CC[C@H](c3ccc(N4CCOc5ncnc(N)c5C4=O)cc3)CC2)n1 | –
7 | < 8 | Nc1ncnc2c1C(=O)N(c1ccc([C@H]3CC[C@H](CC(=O)O)CC3)cc1)CCO2 [PF-04620110] | Cmax [2]: 225 ng/mL; remaining at 1 h [3]: 93%; half-life [4]: 7.3 h; Vd [5]: 1.8 L/kg; AUC [6]: 565 ng·h/mL
8 | 11 | CC(C)C(=O)N1CCC(c2ccc(N3CCOc4ncnc(N)c4C3=O)cc2)CC1 | –
9 | < 8 | Cc1nnc(C[C@H]2CC[C@H](c3ccc(N4CCOc5ncnc(N)c5C4=O)cc3)CC2)[nH]1 | –
10 | < 8 | Cc1nnc(C[C@H]2CC[C@H](c3ccc(N4CCOc5ncnc(N)c5C4=O)cc3)CC2)n1C | –
11 | < 8 | Nc1ncnc2c1C(=O)N(c1ccc(C3CCN(C(=O)c4ccccc4)CC3)cc1)CCO2 | –
12 | < 8 | CCNC(=O)C[C@H]1CC[C@H](c2ccc(N3CCOc4ncnc(N)c4C3=O)cc2)CC1 | –
13 | < 8 | NC(=O)C[C@H]1CC[C@H](c2ccc(N3CCOc4ncnc(N)c4C3=O)cc2)CC1 | Cmax [2]: 273 ng/mL; half-life [4]: 4.3 h; F [7]: 88%; Vd [5]: 1.6 L/kg; AUC [6]: 810 ng·h/mL
14 | 41 | Nc1ncnc2c1C(=O)N(c1ccc(C3CCN(C(=O)C4CCCCC4)CC3)cc1)CCO2 | –
15 | 12 | CC(C)(N)C[C@H]1CC[C@H](c2ccc(N3CCOc4ncnc(N)c4C3=O)cc2)CC1 | –
16 | 13 | Nc1ncnc2c1C(=O)N(c1ccc(C3CCN(C(=O)c4ccno4)CC3)cc1)CCO2 | –
17 | 8.4 | Nc1ccnc2c1C(=O)N(c1ccc([C@H]3CC[C@H](CC(=O)O)CC3)cc1)CCO2 | –
18 | < 8 | N#CC[C@H]1CC[C@H](c2ccc(N3CCOc4ncnc(N)c4C3=O)cc2)CC1 | Cmax [2]: 174 ng/mL; half-life [4]: 3.1 h; F [7]: 85%; Vd [5]: 2 L/kg; AUC [6]: 801 ng·h/mL

Row | CLint scaled [1] [mL/min/kg] | Compound | also measured
19 | < 8 | Nc1ncnc2c1C(=O)N(c1ccc([C@H]3CC[C@H](CCC(=O)O)CC3)cc1)CCO2 | –
20 | < 8 | Nc1ncnc2c1C(=O)N(c1ccc([C@H]3CC[C@H](CC(=O)N4CC(O)C4)CC3)cc1)CCO2 | –
21 | < 8 | Nc1ncnc2c1C(=O)N(c1ccc([C@H]3CC[C@H](CC(=O)N4CC[C@@H](O)C4)CC3)cc1)CCO2 | –
22 | 11 | Nc1ncnc2c1CN(c1ccc([C@H]3CC[C@H](CCO)CC3)cc1)CCO2 | –
23 | 107 | COC1CCN(C(=O)C[C@H]2CC[C@H](c3ccc(N4CCOc5ncnc(N)c5C4=O)cc3)CC2)CC1 | –
24 | 15 | Nc1ncnc2c1C(=O)N(c1ccc([C@H]3CC[C@H](CC(=O)N4CCCC4)CC3)cc1)CCO2 | –
25 | < 8 | Cc1nnc(C[C@H]2CC[C@H](c3ccc(N4CCOc5ncnc(N)c5C4=O)cc3)CC2)s1 | –
26 | < 8 | CC(C)(O)C[C@H]1CC[C@H](c2ccc(N3CCOc4ncnc(N)c4C3=O)cc2)CC1 | Cmax [2]: 171 ng/mL; half-life [4]: 2.6 h; F [7]: 100%; Vd [5]: 1.3 L/kg; AUC [6]: 1260 ng·h/mL
27 | < 8 | Nc1ncnc2c1C(=O)N(c1ccc(C3CCN(C(=O)[C@H]4CC[C@@H](O)CC4)CC3)cc1)CCO2 | –
28 | < 8 | Cc1noc(C[C@H]2CC[C@H](c3ccc(N4CCOc5ncnc(N)c5C4=O)cc3)CC2)n1 | Cmax [2]: 118 ng/mL; logD [8]: 2.3; half-life [4]: 2.7 h; F [7]: 53%; Vd [5]: 1.2 L/kg; AUC [6]: 727 ng·h/mL
29 | < 8 | Cc1nc(N)c2c(n1)OCCN(c1ccc([C@H]3CC[C@H](CC(=O)O)CC3)cc1)C2=O | –
30 | < 8 | CN(CC(=O)O)C(=O)C[C@H]1CC[C@H](c2ccc(N3CCOc4ncnc(N)c4C3=O)cc2)CC1 | –
31 | < 8 | CC(=O)N1CCC(c2ccc(N3CCOc4ncnc(N)c4C3=O)cc2)CC1 | –
32 | < 8 | CC(C)[C@H](CO)NC(=O)C[C@H]1CC[C@H](c2ccc(N3CCOc4ncnc(N)c4C3=O)cc2)CC1 | –
33 | < 8 | Nc1ncnc2c1C(=O)N(c1ccc(C3CCN(C(=O)C4CCOCC4)CC3)cc1)CCO2 | –
34 | < 8 | Nc1ncnc2c1C(=O)N(c1ccc([C@H]3CC[C@H](CC(=O)N4CCOCC4)CC3)cc1)CCO2 | Cmax [2]: 425 ng/mL; half-life [4]: 2 h; F [7]: 77%; Vd [5]: 1.2 L/kg; AUC [6]: 838 ng·h/mL
35 | 12 | Nc1ncnc2c1C(=O)N(c1ccc(C3CCN(C(=O)c4ccon4)CC3)cc1)CCO2 | –
